The values that follow come from publication PMC7610535 (Nature chemical biology, 2020).

In assay [1] the target is T1, AURORA-A (Homo sapiens, UniProt O14965).
T1 sequence (O14965 1-403): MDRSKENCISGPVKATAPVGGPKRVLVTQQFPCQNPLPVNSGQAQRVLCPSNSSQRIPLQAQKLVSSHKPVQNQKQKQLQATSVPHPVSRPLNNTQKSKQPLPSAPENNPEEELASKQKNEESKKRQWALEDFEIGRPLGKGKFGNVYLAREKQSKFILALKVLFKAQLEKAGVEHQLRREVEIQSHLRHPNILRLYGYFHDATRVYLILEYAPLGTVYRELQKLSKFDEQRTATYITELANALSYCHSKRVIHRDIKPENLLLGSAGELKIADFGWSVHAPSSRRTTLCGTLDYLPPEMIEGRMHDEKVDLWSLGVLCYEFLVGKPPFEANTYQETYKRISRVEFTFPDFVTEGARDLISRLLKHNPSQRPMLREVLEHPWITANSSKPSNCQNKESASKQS
Put plainly: AURORA-A-NanoLuc target engagement assay. The settings on record: AURORA-A vs AURORA-B, depending on experimental conditions (BRET, Kinobeads). In kind it is binding. Background: Bioluminescence resonance energy transfer reports proximity on the nanometre scale.

The target in assay [2] is T1, AURORA-A. Put plainly: Immunoblot of AURORA-A in compound-treated MV4-11 cells. In kind it is cell-based. Background: In western blotting, separated proteins are transferred to a membrane and probed.
In the next assay the test system is MV4-11 cells. Put plainly: BrdU/PI flow cytometry, cell cycle distribution of MV4-11 cells. Format: cell-based, human. The settings on record: 1 µM, 12 hours. A digest of the protocol:
(§1)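 Cells were pulsed with 10 µM BrdU for 1 h, washed in ice-cold PBS and fixed overnight in 80% ethanol at −20 °C. After a 1% BSA/PBS-T wash, they were stained 30 min at 37 °C with RNase A (24 µg/ml) and propidium iodide (54 µM), then analysed by flow cytometry. For IMR5, the EtOH-treated cells of the doxycycline-inducible line served as the non-overexpressing cells.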
(Flow cytometry measures light scatter and fluorescence of single cells or particles in a stream.)

A further assay has as its system IMR5 cells. In words: BrdU/PI flow cytometry, cell cycle distribution of IMR5 cells. The settings on record: IMR5 cells without ectopic AURORA-A, 1 µM, 18 hours. Format: cell-based, human. The method, boiled down: as §1
For a further assay, the target named is AK2 (Homo sapiens, UniProt P54819). In words: Kinobead selectivity profiling: AK2. In kind it is binding.

On to `COc1cc(Nc2ncc3c(n2)-c2ccc(Cl)cc2C(c2c(F)cccc2OC)=NC3)ccc1C(=O)O` [Alisertib, alisertib, reference compound], for which, on AURORA-A [1], the “difference of affinities for AURORA-A and AURORA-B” value is recorded as 3- to 50 fold. The “reduction of steady-state AURORA-A levels (in words)” value on AURORA-A [2] is reported as “did not decrease AURORA-A levels, but instead substantially increased it”. In addition, the cell cycle distribution entry in the assay on MV4-11 cells is reported as “almost all cells arrested in G2/M”; in the assay with IMR5 cells, “led to G2/M arrest”. In addition, on AK2, the Kd (as a rule, the free concentration of one partner at which half of the binding sites on the other are occupied at equilibrium, for simple one-to-one binding) was 215 nM.
